AI-2 QS mod = modulates the Vibrio harveyi AI-2 quorum sensing system; Vibrio harveyi JMH597 AI-2 luminescence/OD600 ratio, 9 h; hits give low values; strain lacks LuxN and CqsS sensors; 0 = neutral-control median; activity change, % at 7.5 µM; hit rate 0.4% among 300,000; in the data active = activity change below about -75%, passing the limit was not always enough; inconclusive = no clear call, values can overlap the other calls;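 also: luminescence divided by OD600 gain over 9 h not by final OD600 alone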
proKLK7 act = activates the human kallikrein-7 zymogen | hit rate 0.9% among 370,000 | P49862 | activation, % at 7 µM | purified proKLK7, EDANS-DABCYL substrate fluorescence; 100% is mature enzyme control, 0% vehicle;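 active = activation above the mean of all tested compounds plus 3 SD, computed per campaign excluding outliers beyond control limits, cut at about 13% in these data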
Target sequence (P49862 whole entry, looked up): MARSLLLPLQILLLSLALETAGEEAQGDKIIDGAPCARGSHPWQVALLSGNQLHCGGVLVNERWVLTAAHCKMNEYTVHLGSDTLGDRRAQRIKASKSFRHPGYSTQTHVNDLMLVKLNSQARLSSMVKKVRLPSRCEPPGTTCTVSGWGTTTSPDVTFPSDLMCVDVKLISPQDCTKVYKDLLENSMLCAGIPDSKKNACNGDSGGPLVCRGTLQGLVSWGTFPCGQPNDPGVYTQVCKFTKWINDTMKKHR
Wee1 degr inh = blocks degradation of human Wee1 kinase; P30291; HeLa Luc-Wee1K328M stability, luciferase luminescence; 100% = proteasome inhibitor MG132 effect; reporter increase, % at 5 µM; hit rate 1.2% among 220,000;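 active = activation above the mean of all tested compounds plus 3 SD, set per screening run, cut at about 8.8% in these data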;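 also: cells exposed to compound for 20 h before luminescence read; 0% = DMSO alone and 100% = MG132 at 30 µM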
RanGTP-Imp inh = inhibitors of RanGTP-importin-beta interaction, primary screen, biochemical, FRET, CFP-Ran, YFP-importin-beta, homogeneous. inhibition, % (concentration not given with the values). AID 2216. hit rate 1.1% among 300,000. cell-free CFP-Ran/YFP-importin-beta FRET ratio;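 active = more than half of the replicate wells show a fall in the fluorescence ratio signal beyond about 16%, limit read from the data, passing the limit was not always enough; inconclusive = exactly half of the replicate wells pass the set limit; inactive = fewer than half of replicates pass the limit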;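 also: 0% = DMSO wells and 100% = Ran loaded with GDP instead of GTP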
Runt-SMMHC FRET = blocks binding of human RUNX1 Runt domain to CBFb-SMMHC; AID 1434; Cerulean-Runt/Venus-CBFb-SMMHC FRET ratio 530/480, 1 h; inhibition, % at 20 µM; hit rate 0.74% among 220,000; Q01196+Q13951;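 active = mean inhibition across duplicate retests at 20 µM reaching about 50%, limit read from the data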;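 also: 0% = DMSO wells and 100% = wells with excess untagged CBFb-SMMHC; inhibitors lower the FRET ratio by blocking Runt binding to CBFb-SMMHC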
Runt-CBFb FRET = blocks binding of human RUNX1 Runt domain to CBFb; Q01196+Q13951; Cerulean-Runt/Venus-CBFb FRET ratio 530/480, 1 h; inhibition, % at 20 µM; hit rate 0.46% among 220,000;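 active = inhibition over about 50% at 20 µM in the single-dose screen, limit read from the data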;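 also: 0% = DMSO wells and 100% = excess unlabeled CBFb competitor control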
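Schedule: protein complex preformed 1 h, compound exposure 1 h, room temperature, dark; test system: Cerulean-labeled Runt domain protein; amount: 100 nM per protein; buffer or medium: Tris 50 mM pH 7.5, KCl, K2SO4, 0.01% BSA; read-out: loss of energy transfer signal; detection: FRET fluorescence; controls: 5 µM unlabeled CBFb as full-inhibition high control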
* hit, by the source's call; u = inconclusive; x = no result given. Rows were chosen to be rich in hits. Some 2.9% of all compounds tested hit in one or more screens of this group.

SMILES | AI-2 QS mod | proKLK7 act | Wee1 degr inh | RanGTP-Imp inh | Runt-SMMHC FRET | Runt-CBFb FRET
Cc1ccc(Nc2nc(-c3c(C)nc4ccccn34)cs2)cc1 | 5 | -2 | -1 | u | -3 | 4
Cc1ccc(C=NNc2nc3c([nH]2)c(=O)n(C)c(=O)n3C)cc1 | x | -8 | x | x | x | x
CCCCCCc1cc2cc(S(=O)(=O)c3ccc(C)cc3)c(=O)oc2cc1O | 25 | -9 | 2 | 163* | 81 | 6
CNC(C)C#Cc1ccc2sc3cccc(OC)c3c(=O)c2c1 (configuration not stated) | 19 | -6 | x | 38* | x | x
COC(CNC(=O)c1ccc2c(c1)ncn2C1CCCCCC1)OC | 4 | 0 | x | 8 | x | x
O=C(Cn1nnc(-c2ccccc2F)n1)Nc1ccc(Cl)c(Cl)c1 | x | 0 | x | x | x | x
COc1cccc(-n2cnnc2SC(C)C(=O)NC2CCCC2)c1 (configuration not stated) | x | 1 | x | x | x | x
COc1ccc(CC(=O)N2CCNC2=O)cc1 | 18 | -1 | 29* | -5 | -2 | 0
Cc1ccc(OC(C)C(=O)Nc2cccc(S(=O)(=O)N3CCCCCC3)c2)cc1 (configuration not stated) | x | 1 | x | x | x | x
Cc1noc(C)c1C(=O)N1CCC(C(=O)c2ccc(F)cc2F)CC1 | 3 | 0 | 1 | -1 | -5 | -1
CCOC(=O)CC[C@H]1CC[C@]2(CCCN(C(=O)c3ccc4ccccc4n3)C2)O1 | x | 0 | x | x | x | x
O=S(=O)(N/N=C\C=C\c1ccccc1)c1ccc(Br)cc1 | -92* | 0 | -1 | 0 | -3 | -1
COc1ccccc1NS(=O)(=O)c1cccc(NC(=O)NCCCl)c1 | 21 | 0 | 11* | 2 | -3 | 0
CCCCCCCC(=O)N/N=C/c1ccc([N+](=O)[O-])o1 | -132* | 0 | 0 | -4 | 12 | 10
Clc1ccc2nc3c4ccccc4cnn3c2c1 | -1 | 1 | 2 | 6 | -4 | 0
COCCn1c(C)cc2c(c1=O)C(c1ccccc1F)C(C#N)=C(N)O2 (configuration not stated) | 24 | -1 | -2 | 63* | 33 | 6
CCC1Sc2ccccc2N(CC(=O)NC2CCCCC2)C1=O (configuration not stated) | 7 | 0 | 9.3* | -3 | -1 | -2
Cc1cc(C(=O)NCc2ccco2)c2ccccc2n1 | 8 | -1 | -2 | 1 | 4 | 2
C[C@@H]1COc2cc(N3CCSCC3)ccc2S(=O)(=O)N1C | x | 0 | x | x | x | x
COc1ccc2c(c1)c1ccc3c(c1n2C)C(=O)C=CC3=O | x | 0 | 8 | x | 41 | 64*
COC(=O)c1c(C(=O)OC)c2ccncn2c1Cl | 9 | 2 | -3 | -3 | -2 | 2
CC(C)n1c(NCc2cc(Cl)ccc2O)nc2ccccc21 | 0 | 0 | 0 | 1 | 2 | -1
CCC(CO)Nc1cccc2c1S(=O)(=O)N(Cc1cn(Cc3ccc(F)cc3)nn1)Cc1ccccc1O2 (configuration not stated) | x | 1 | x | x | x | x
CCc1ccc(Nc2ccc3nonc3c2[N+](=O)[O-])cc1 | 3 | 0 | x | -3 | x | x
CCN1C(=O)N(S(=O)(=O)C(F)(F)F)[C@@H](c2ccccc2)C(C(=O)OC)=C1C | 5 | 0 | x | 35* | 0 | 0
SMILES | AI-2 QS mod | proKLK7 act | Wee1 degr inh | RanGTP-Imp inh | Runt-SMMHC FRET | Runt-CBFb FRET
CC12CC3(C)CC(C)(C1)CC(C(=O)NCc1ccccn1)(C2)C3 | 17 | 0 | 1 | 34* | -2 | -5
COc1ccc(CCNC(=O)CCCN2C(=O)C(c3ccccc3)Oc3cccnc32)cc1OC (configuration not stated) | 12 | 1 | x | 5 | x | x
Cc1cccc(NC(=S)N2N=CCC2c2ccccc2)c1 (configuration not stated) | 6 | 0 | 0 | 0 | -3 | 0
O=C(CN1CCN(S(=O)(=O)c2ccc(F)cc2)CC1)NCc1cccs1 | 15 | 0 | x | -2 | x | x
CCCc1ccc(-c2cc(NC(=O)CSc3nnc(N)s3)n(-c3ccccc3)n2)cc1 | 39 | 0 | 10* | 2 | -13 | -11
COc1ccccc1NC(=O)c1cc2cc(Br)ccc2cc1O | 16 | -48 | -3 | 0 | -97 | -29
Cc1cc(=O)oc2cc(OCC(=O)N3CCN(C(=O)c4ccco4)CC3)ccc12 | 6 | -1 | 0 | 3 | -2 | -1
COc1ccc(CNC(=O)c2csc(Cc3ccc(Cl)cc3)n2)cc1 | 2 | 0 | 9.5* | -5 | 1 | -4
O=C(Nc1ccccc1)c1ccc2nc(-c3ccco3)c(-c3ccco3)nc2c1 | 10 | 0 | 0 | 36* | -31 | 1
CCCn1nc(NC(=O)c2ccccn2)c2cc3cc(C)ccc3nc21 | 74 | -3 | 0 | 103* | 94* | 48
N/C(=N\OC(=O)COc1ccccc1)c1ccncc1 | -47 | 0 | 2 | 0 | -1 | 0
COc1ccc(-c2nc(CC(=O)O)cs2)cc1OC | 12 | 1 | 23* | -4 | -1 | -1
CCOC(=O)c1c(C)c(C(=O)Nc2ccc3c(c2)OCCO3)c(C)n1C | 43 | -1 | 9.2* | 3 | -3 | 1
COC(=O)[C@]12C[C@H](CC(=O)N3CCN(C(=O)C4CC4)CC3)C(=O)N(Cc3cccc4ccccc34)C1=C[C@H](C(C)C)O[C@@H]2C1CC1 | x | 0 | x | x | x | x
Cc1ccc2nc(N3CC(=O)Nc4ccccc43)nc(-c3ccccc3)c2c1 | x | 0 | 9.6* | x | -46 | -8
CCCNC(=O)/C=C/C(=O)O | 20 | 0 | 2 | 3 | -1 | -1
